Source: ChEMBL document CHEMBL1124400, “Synthesis and evaluation of antileukemic activity of 5-thienyl- or 5-(2-furyl)-2,3-dihydro-6,7-bis(hydroxymethyl)-1H-pyrrolizine bis(alkylcarbamates) and derivatives” (J Med Chem, 1989)
Several values for one entry are separate records, joined by “and”; a condition that tells them apart may be missing. Equal values may be shown once.

Legend:
[1] = Ratio of acute lethal dose to the efficient dose 35 mg/kg; type: functional
Procedure, shortened: (§1)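 Ratio of acute LD50 to efficient dose. LD50 came from single ip dosing one day after ip grafting of 10⁵ L1210 cells in B6D2F1 mice, with 9-day mortality. The efficient dose came from ip treatment on days 1, 5 and 9 in the median-survival test.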

[2] = Ratio, I x 100/ref I at a dose of 40 mg/kg in L1210 leukemic mice; type: functional
Procedure, shortened: (§2)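 Male B6D2F1 mice, 3 months old, received 10^5 L1210 cells ip on day 0. Dosing was ip on days 1, 5 and 9 in 20% aqueous Tween 80, 0.1–0.2 mL per 20 g, with 8 mice per group. There were 12 vehicle controls and 8 mice given mitomycin 2 mg/kg ip in water. Daily mortality was recorded, with autopsies. Ratio = treated-group MST ×100/reference-group MST; Wilcoxon, p<0.05.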

[3] = Ratio of acute lethal dose to the efficient dose 65 mg/kg; type: functional; procedure, shortened: as §1
Mus musculus [4] = test: Median survival time of treated group / untreated group, when 40 mg/kg compound is administered intraperitoneally in L1210 leukemic mice; type: functional; conditions: route intraperitoneal
Procedure, shortened: (§3)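 Male 3-month-old B6D2F1 mice, 10⁵ L1210 cells ip on day 0. Compound was given ip on days 1, 5 and 9 in aqueous 20% Tween 80 (0.1–0.2 mL per 20 g), 8 mice per group. Twelve vehicle controls. Daily mortality with autopsy to assign leukemic versus toxic death. I = treated MST × 100/control MST. Wilcoxon test, p < 0.05; active if I > 125 and p < 0.05.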

[5] = Ratio, I x 100/ref I at a dose of 35 mg/kg in L1210 leukemic mice; type: functional; procedure, shortened: as §2
[6] = Ratio of acute lethal dose to the efficient dose 30 mg/kg; type: functional; procedure, shortened: as §1
[7] = Ratio of acute lethal dose to the efficient dose 40 mg/kg; type: functional; procedure, shortened: as §1
[8] = Ratio, I x 100/ref I at a dose of 65 mg/kg in L1210 leukemic mice; type: functional; procedure, shortened: as §2
Mus musculus [9] = test: Median survival time of treated group / untreated group, when 65 mg/kg compound is administered intraperitoneally in L1210 leukemic mic; type: functional; conditions: route intraperitoneal; procedure, shortened: as §3
[10] = Lethal dose in L1210 leukemic mice, by administering compound intraperitoneally; type: toxicity, organism-based; conditions: mouse, in vivo, ip
Procedure, shortened: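 Male B6D2F1 mice (3 months old) received 10⁵ L1210 leukemia cells ip on day 0. One day later they were given compound ip. Mortality was recorded daily for 9 days and the acute LD50 expressed in mg/kg.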

Mus musculus [11] = test: Median survival time of treated group / untreated group, when 35 mg/kg compound is administered intraperitoneally in L1210 leukemic mice; type: functional; conditions: route intraperitoneal; procedure, shortened: as §3
Mus musculus [12] = test: MST of mitomycin 2 mg/kg treated group x 100/MST of untreated control group at a dose of 65 mg/kg in L1210 leukemic mice; type: functional
Procedure, shortened: (§4)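 Reference group of 8 B6D2F1 mice bearing ip-grafted 10⁵ L1210 cells (day 0), given mitomycin 2 mg/kg in distilled water ip on days 1, 5 and 9. Controls were 12 mice given vehicle only. Mortality was followed daily with autopsy. Ref I = mitomycin-group MST × 100/control MST, run alongside each test experiment.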

Mus musculus [13] = test: MST of mitomycin 2 mg/kg treated group x 100/MST of untreated control group at a dose of 35 mg/kg in L1210 leukemic mice; type: functional; procedure, shortened: as §4
Mus musculus [14] = test: MST of mitomycin 2 mg/kg treated group x 100/MST of untreated control group at a dose of 40 mg/kg in L1210 leukemic mice; type: functional; procedure, shortened: as §4
Mus musculus [15] = test: Median survival time of treated group / untreated group, when 75 mg/kg compound is administered intraperitoneally in L1210 leukemic mice; type: functional; conditions: route intraperitoneal; procedure, shortened: as §3
Mus musculus [16] = test: Median survival time of treated group / untreated group, when 16 mg/kg compound is administered intraperitoneally in L1210 leukemic mice; type: functional; conditions: route intraperitoneal; procedure, shortened: as §3
[17] = Ratio, I x 100/ref I at a dose of 16 mg/kg in L1210 leukemic mice; type: functional; procedure, shortened: as §2
Mus musculus [18] = test: Median survival time of treated group / untreated group, when 100 mg/kg compound is administered intraperitoneally in L1210 leukemic mice; conditions: route intraperitoneal
[19] = Ratio of acute lethal dose to the efficient dose at 85 mg/kg dose; type: functional; procedure, shortened: as §1
Mus musculus [20] = test: MST of mitomycin 2 mg/kg treated group x 100/MST of untreated control group at a dose of 100 mg/kg in L1210 leukemic mice; type: functional; procedure, shortened: as §4
Mus musculus [21] = test: MST of mitomycin 2 mg/kg treated group x 100/MST of untreated control group at a dose of 75 mg/kg in L1210 leukemic mice; type: functional; procedure, shortened: as §4
[22] = Ratio, I x 100/ref I at a dose of 100 mg/kg in L1210 leukemic mice; type: functional; procedure, shortened: as §2
[23] = Ratio of acute lethal dose to the efficient dose at 100 mg/kg dose; type: functional; procedure, shortened: as §1
[24] = Ratio, I x 100/ref I at a dose of 75 mg/kg in L1210 leukemic mice
Mus musculus [25] = test: MST of mitomycin 2 mg/kg treated group x 100/MST of untreated control group at a dose of 16 mg/kg in L1210 leukemic mice; type: functional; procedure, shortened: as §4
[26] = Ratio, I x 100/ref I at a dose of 30 mg/kg in L1210 leukemic mice; type: functional; procedure, shortened: as §2
Mus musculus [27] = test: Median survival time of treated group / untreated group, when 50 mg/kg compound administered intraperitoneally in L1210 leukemic mice; type: functional; conditions: route intraperitoneal; procedure, shortened: as §3
[28] = Ratio, I x 100/ref I at a dose of 15 mg/kg in L1210 leukemic mice; type: functional; procedure, shortened: as §2
Mus musculus [29] = test: MST of mitomycin 2 mg/kg treated group x 100/MST of untreated control group at a dose of 15 mg/kg in L1210 leukemic mice; type: functional; procedure, shortened: as §4
Mus musculus [30] = test: Median survival time of treated group / untreated group, when 15 mg/kg compound is administered intraperitoneally in L1210 leukemic mice; type: functional; conditions: route intraperitoneal; procedure, shortened: as §3
[31] = Ratio, I x 100/ref I at a dose of 50 mg/kg in L1210 leukemic mice; type: functional; procedure, shortened: as §2
Mus musculus [32] = test: Median survival time of treated group / untreated group, when 30 mg/kg compound is administered intraperitoneally in L1210 leukemic mice; type: functional; conditions: route intraperitoneal; procedure, shortened: as §3
Mus musculus [33] = test: MST of mitomycin 2 mg/kg treated group x 100/MST of untreated control group at a dose of 30 mg/kg in L1210 leukemic mice; type: functional; procedure, shortened: as §4
Mus musculus [34] = test: MST of mitomycin 2 mg/kg treated group x 100/MST of untreated control group at a dose of 50 mg/kg in L1210 leukemic mice; type: functional; procedure, shortened: as §4

SMILES: CNC(=O)OCc1c(COC(=O)NC)c(-c2cccs2)n2c1CCC2
- Ratio [1]: 3.4
- Ratio [2]: 100
- Ratio [3]: 1.8
- Oncostatic index (Mus musculus [4]): 138
- Ratio [5]: 100
- Ratio [6]: 1.7
- Ratio [7]: 3
- Ratio [8]: 100
- Oncostatic index (Mus musculus [9]): 125
- LD50 [10]: 120 mg/kg
- Oncostatic index (Mus musculus [11]): 167
- Ref I oncostatic index (Mus musculus [12]): 125
- Ref I oncostatic index (Mus musculus [13]): 167
- Ref I oncostatic index (Mus musculus [14]): 138

SMILES: CNC(=O)OCc1c(COC(=O)NC)c(-c2ccsc2)n2c1CCC2
- Ratio [2]: 80
- Oncostatic index (Mus musculus [15]): 120
- Oncostatic index (Mus musculus [4]): 100
- Oncostatic index (Mus musculus [16]): 100
- Ratio [17]: 80
- Oncostatic index (Mus musculus [18]): 120
- Ratio [19]: 1.4
- Ref I oncostatic index (Mus musculus [20]): 140
- Ref I oncostatic index (Mus musculus [21]): 140 and 126
- Ratio [22]: 86
- Ratio [23]: 1.2
- Ratio [24]: 86
- LD50 [10]: > 150 mg/kg
- Ref I oncostatic index (Mus musculus [25]): 125
- Ref I oncostatic index (Mus musculus [14]): 125

SMILES: CC(=O)OCc1c(COC(C)=O)c(-c2cccs2)n2c1CCC2
- Ratio [26]: 86
- Oncostatic index (Mus musculus [27]): 117
- Ratio [28]: 83
- Ref I oncostatic index (Mus musculus [29]): 121
- Oncostatic index (Mus musculus [30]): 100
- Ratio [31]: 92
- Oncostatic index (Mus musculus [32]): 114 and 100
- Ref I oncostatic index (Mus musculus [33]): 140
- Ref I oncostatic index (Mus musculus [20]): 125
- Ref I oncostatic index (Mus musculus [34]): 136
- Ratio [22]: 80
- LD50 [10]: 80 mg/kg
